{
  "source": "paper PMC10725268",
  "about": "(CPT: Pharmacometrics & Systems Pharmacology, 2023)",
  "key": {"[1]": {"assay": "Steady-state plasma concentrations of PMB", "assay_type": "in vivo", "conditions": "human, iv", "procedure,_shortened": "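Blood drawn after ≥48 h of dosing; peak taken immediately after infusion end. Samples centrifuged 885 g, 10 min; supernatant stored −80°C. PMB1 and PMB2 measured by UPLC-MS/MS on a C18 column (2.6 μm, 3.0 × 50 mm), 40°C, 0.3 ml/min. Gradient: 0.1% formic acid in water versus acetonitrile. Total PMB is the sum of PMB1 and PMB2.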"}, "critically ill patients [2]": {"test_system": "critically ill patients", "assay": "Clinical outcome during intravenous PMB treatment", "assay_type": "in vivo, human", "procedure,_shortened": "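Single-centre ICU cohort, August 2020–July 2022: adults on intravenous PMB for ≥2 days with MDR Gram-negative infection. Excluded: baseline creatinine >1.5 mg/dl, prior renal replacement, or a changed maintenance dose. Prognosis and adverse events were taken from hospital records. AKI and non-AKI groups were compared by chi-square or Fisher's exact test.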"}, "critically ill patients [3]": {"test_system": "critically ill patients", "assay": "PMB-induced acute kidney injury", "assay_type": "in vivo, human", "procedure,_shortened": "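ICU adults (>18 years) with MDR Gram-negative infection, given intravenous PMB (sulfate) for ≥2 days with plasma monitoring. Excluded: baseline serum creatinine >1.5 mg/dl or prior renal replacement. AKI (KDIGO) was a serum creatinine rise ≥0.3 mg/dl within 48 h, >1.5-fold within 7 days, or urine output <0.5 ml/kg/h for >6 h.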"}, "patients receiving PMB": {"test_system": "patients receiving PMB", "conditions": "cited from earlier work"}, "critically ill patients [4]": {"test_system": "critically ill patients", "assay_type": "in vivo, human", "procedure,_shortened": "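Intravenous dosing: 2.5 mg/kg loading dose (not all patients), then 2.5–3 mg/kg/day in two divided doses. After ≥48 h, mid-interval plasma concentration was sampled 6 h post-dose. Variables with p < 0.05 in univariate logistic regression entered forward-stepwise multivariate regression, with fit checked by Hosmer–Lemeshow. ROC cutoff was taken at the maximum Youden index. AKI probability came from a logistic equation on C1/2t.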"}, "[5]": {"assay": "Estimation of PMB AUC0-24 from timed steady-state plasma concentrations", "assay_type": "in vivo, human", "conditions": "mean ± SD; for AUC(0-t): human, iv, AUC0–24, trapezoidal area"}, "[6]": {"conditions": "one-compartment model, AKI (n = 30)"}, "[7]": {"conditions": "one-compartment model, Non-AKI (n = 25)"}, "[8]": {"conditions": "one-compartment model, Overall (n = 55)"}},
  "note": "Where a SMILES comes first, the peptide text is derived from it. Bridges are numbered along the chain shown (N, C = ends). [ ]: non-standard residue; d: D form. The star is where a group is joined. Heptanoyl(6-Me) = CC(C)CCCCC(=O)*; X1 = CC[C@H](C)CCCCC(=O)*; Dab = NCC[C@H](N)C(=O)O",
  "data": [
    {"smiles": "CC(C)CCCCC(=O)N[C@@H](CCN)C(=O)N[C@H](C(=O)N[C@@H](CCN)C(=O)N[C@H]1CCNC(=O)[C@H]([C@@H](C)O)NC(=O)[C@H](CCN)NC(=O)[C@H](CCN)NC(=O)[C@H](CC(C)C)NC(=O)[C@@H](Cc2ccccc2)NC(=O)[C@H](CCN)NC1=O)[C@@H](C)O", "note": "[PMB2, polymyxin B2] ({Heptanoyl(6-Me)}-[Dab]T[Dab][Dab][Dab][dF]L[Dab][Dab]T; lactam 4-C)", "values": [
      {"measurement": "Cmax", "setting": "[1]", "value": 1000, "unit": "ng/mL"}
    ]},
    {"smiles": "CC[C@H](C)CCCCC(=O)N[C@@H](CCN)C(=O)N[C@H](C(=O)N[C@@H](CCN)C(=O)N[C@H]1CCNC(=O)[C@H]([C@@H](C)O)NC(=O)[C@H](CCN)NC(=O)[C@H](CCN)NC(=O)[C@H](CC(C)C)NC(=O)[C@@H](Cc2ccccc2)NC(=O)[C@H](CCN)NC1=O)[C@@H](C)O", "note": "[PMB, polymyxin B] (X1-[Dab]T[Dab][Dab][Dab][dF]L[Dab][Dab]T; lactam 4-C)", "values": [
      {"measurement": "30-day mortality rate", "setting": "critically ill patients [2]; AKI group", "value": 46.7, "unit": "%"},
      {"measurement": "30-day mortality rate", "setting": "critically ill patients [2]; non-AKI group", "value": 20, "unit": "%"},
      {"measurement": "overall AKI incidence", "setting": "critically ill patients [3]; 30 of 55 patients on intravenous PMB, KDIGO definition", "value": 54.5, "unit": "%"},
      {"measurement": "patients who developed AKI on Day 3", "setting": "critically ill patients [3]; after PMB administration", "value": 13.3, "unit": "%"},
      {"measurement": "patients who developed AKI within 7 days", "setting": "critically ill patients [3]; share of the AKI group (n = 30)", "value": 46.7, "unit": "%"},
      {"measurement": "trough concentration limit suggested to reduce the risk of AKI", "setting": "patients receiving PMB; ref 16 (Han et al.)", "value": "< 3.13", "unit": "mg/L"},
      {"measurement": "nephrotoxicity compared with colistin", "setting": "patients receiving PMB; systematic review and meta-analysis", "value": "lower nephrotoxicity than colistin"},
      {"measurement": "optimal cutoff value of C1/2t for predicting PMB-induced AKI", "setting": "critically ill patients [4]; ROC curve, Youden index, p = 0.002, 66.7% sensitivity, 72% specificity", "value": 3.47, "unit": "µg/mL"},
      {"measurement": "C1/2t at which the probability of AKI was >50%", "setting": "critically ill patients [4]; univariate logistic regression, Equation 5", "value": "≥ 3.24", "unit": "mg/L"},
      {"measurement": "AUC(0-t)", "setting": "[5]; based on Cmin(B) and Cmax(B), AKI (n = 30)", "value": "128 ± 36.2", "unit": "µg·h/mL"},
      {"measurement": "AUC(0-t)", "setting": "[5]; based on Cmin(B) and Cmax(B), Non-AKI (n = 25)", "value": "102 ± 30.9", "unit": "µg·h/mL"},
      {"measurement": "AUC(0-t)", "setting": "[5]; based on Cmin(B) and Cmax(B), Overall (n = 55)", "value": "116 ± 36", "unit": "µg·h/mL"},
      {"measurement": "AUC(0-t)", "setting": "[5]; based on Cmin(B), C1/2t(B), and Cmax(B), AKI (n = 30)", "value": "110 ± 31.3", "unit": "µg·h/mL"},
      {"measurement": "AUC(0-t)", "setting": "[5]; based on Cmin(B), C1/2t(B), and Cmax(B), Non-AKI (n = 25)", "value": "85.4 ± 24.4", "unit": "µg·h/mL"},
      {"measurement": "AUC(0-t)", "setting": "[5]; based on Cmin(B), C1/2t(B), and Cmax(B), Overall (n = 55)", "value": "99.1 ± 30.8", "unit": "µg·h/mL"},
      {"measurement": "AUC0–24, first-order pharmacokinetic equation, based on C1/2t(B) and Cmax(B) (AUC1/2t,max)", "setting": "[5]; [6]", "value": "103.7 ± 31.2", "unit": "µg·h/mL"},
      {"measurement": "AUC0–24, first-order pharmacokinetic equation, based on Cmin(B) and C1/2t(B)", "setting": "[5]; [6]", "value": "100.7 ± 34.8", "unit": "µg·h/mL"},
      {"measurement": "AUC0–24, first-order pharmacokinetic equation, based on Cmin(B) and Cmax(B)", "setting": "[5]; [6]", "value": "115.7 ± 35.1", "unit": "µg·h/mL"},
      {"measurement": "AUC0–24, first-order pharmacokinetic equation, based on Cmin(B) and C1/2t(B)", "setting": "[5]; [7]", "value": "72.8 ± 21.2", "unit": "µg·h/mL"},
      {"measurement": "AUC0–24, first-order pharmacokinetic equation, based on Cmin(B) and Cmax(B)", "setting": "[5]; [7]", "value": "90.2 ± 28.4", "unit": "µg·h/mL"},
      {"measurement": "AUC0–24, first-order pharmacokinetic equation, based on Cmin(B) and C1/2t(B)", "setting": "[5]; [8]", "value": "88.1 ± 32.3", "unit": "µg·h/mL"},
      {"measurement": "AUC0–24, first-order pharmacokinetic equation, based on Cmin(B) and Cmax(B)", "setting": "[5]; [8]", "value": "104.1 ± 34.4", "unit": "µg·h/mL"}
    ]},
    {"smiles": "CC[C@H](C)CCCCC(=O)N[C@@H](CCN)C(=O)N[C@H](C(=O)N[C@@H](CCN)C(=O)N[C@H]1CCNC(=O)[C@H]([C@@H](C)O)NC(=O)[C@H](CCN)NC(=O)[C@H](CCN)NC(=O)[C@H](CC(C)C)NC(=O)[C@@H](Cc2ccccc2)NC(=O)[C@H](CCN)NC1=O)[C@@H](C)O", "note": "[PMB1, polymyxin B1] (X1-[Dab]T[Dab][Dab][Dab][dF]L[Dab][Dab]T; lactam 4-C)", "values": [
      {"measurement": "peak concentration above which the probability of AKI would be >50%", "setting": "patients receiving PMB; ref 17 (Deng et al.)", "value": "> 5.23", "unit": "µg/mL"}
    ]}
  ]
}
